Active and inactive are the calls of the source. The rule behind the calls is not given here.
How the values were obtained:
HEK293 = test: Cytotoxicity against HEK293 cells assessed as reduction in cell viability up to 200 uM after 10 mins by MTT assay; assay type: cell-based; conditions: human, hek293, 10 min
Method in brief: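 HEK293-mock cells were exposed to 100 or 200 μM for 10 min. MTT was added at 0.83 mg mL−1 final and incubated overnight. Cells were lysed in 15% SDS/0.015 M HCl and absorbance was read at 570 nm. Viability is given as % of drug-free controls.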

[1] = Cytotoxicity against HEK293FT cells assessed as reduction in cell viability up to 20 uM; assay type: cell-based; conditions: human
[2] = target: T1, Solute carrier family 22 member 1 (Homo sapiens, UniProt O15245); test: Substrate activity at human OCT1 expressed in HEK293 cells assessed as compound uptake by HPLC-UV method; assay type: ADME, cell-based
T1 sequence (O15245 whole entry): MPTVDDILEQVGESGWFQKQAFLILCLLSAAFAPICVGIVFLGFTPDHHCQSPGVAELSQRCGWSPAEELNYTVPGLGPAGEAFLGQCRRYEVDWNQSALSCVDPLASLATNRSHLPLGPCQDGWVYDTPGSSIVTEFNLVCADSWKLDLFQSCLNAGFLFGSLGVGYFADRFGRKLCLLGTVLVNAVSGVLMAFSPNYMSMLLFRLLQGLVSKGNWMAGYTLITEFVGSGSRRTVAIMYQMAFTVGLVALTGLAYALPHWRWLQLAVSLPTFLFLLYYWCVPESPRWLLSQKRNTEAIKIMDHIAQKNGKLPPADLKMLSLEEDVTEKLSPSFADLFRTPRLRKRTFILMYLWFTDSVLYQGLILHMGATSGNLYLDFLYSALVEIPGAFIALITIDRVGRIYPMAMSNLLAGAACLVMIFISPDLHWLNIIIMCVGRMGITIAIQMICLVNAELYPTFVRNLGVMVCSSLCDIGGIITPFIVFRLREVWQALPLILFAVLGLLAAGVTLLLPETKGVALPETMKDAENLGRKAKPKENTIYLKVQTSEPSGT

SK-OV-3 = test: Cytotoxicity against human SKOV3 cells assessed as reduction in cell viability up to 20 uM after 24 hrs by MTT assay; assay type: functional, cell-based
Method in brief: (§1)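 Cells were grown as adherent monolayers at 37 °C in 5% CO2: SKOV3 in advanced DMEM, DU145 and MB231 in RPMI-1640 with glutamine and 10% FBS. They were seeded at 2000–7500 cells/well, treated on day 1 for 24 h with drug in DMSO (final DMSO <0.1%), then given MTT at 0.83 mg mL−1 final overnight. After SDS/HCl lysis, A570 was read as percent of drug-free control; five replicate wells.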

[3] = target: T2, Organic anion transporter 3 (Homo sapiens, UniProt Q8TCC7); test: Inhibition of human OAT3 expressed in HEK293 cells assessed as 6-CF uptake after 5 mins by fluorescence assay; assay type: cell-based; conditions: for inhibition (INH): human, hek293, 5 min
T2 sequence (Q8TCC7 whole entry): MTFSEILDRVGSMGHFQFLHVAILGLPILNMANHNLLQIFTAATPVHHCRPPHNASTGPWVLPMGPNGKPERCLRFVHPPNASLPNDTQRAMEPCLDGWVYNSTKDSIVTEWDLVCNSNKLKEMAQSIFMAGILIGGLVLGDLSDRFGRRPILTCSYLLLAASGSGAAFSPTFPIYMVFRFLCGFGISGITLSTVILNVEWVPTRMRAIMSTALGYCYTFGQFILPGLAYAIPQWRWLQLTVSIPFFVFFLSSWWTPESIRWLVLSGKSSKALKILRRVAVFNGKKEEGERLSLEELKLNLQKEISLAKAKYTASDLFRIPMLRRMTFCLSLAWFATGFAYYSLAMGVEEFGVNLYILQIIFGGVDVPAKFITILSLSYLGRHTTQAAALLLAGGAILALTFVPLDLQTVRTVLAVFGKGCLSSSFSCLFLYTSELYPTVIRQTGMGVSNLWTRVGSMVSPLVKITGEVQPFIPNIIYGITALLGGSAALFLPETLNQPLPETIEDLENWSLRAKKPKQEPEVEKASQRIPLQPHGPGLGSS
Method in brief: (§2)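 Stably transfected HEK293 cells (human OAT1, OAT3, OCT1, OCT2, OATP1B3, OATP2B1) and mock cells were assayed 16 h after seeding in HEPES uptake buffer, pH 7.2, with fluorescent probe ± compound. Incubation was 5 min for OAT1/3 and OATPs, and 10 min for OCT1/2. Reference inhibitors were probenecid (OATs), quinine (OCTs) and rifampicin (OATPs). Uptake was stopped with ice-cold PBS and cells were lysed in Tris/Triton. Fluorescence was normalised to BCA protein; triplicates, repeated 2–3 times.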

MDA-MB-231 = test: Cytotoxicity against human MDA-MB-231 cells assessed as reduction in cell viability up to 20 uM after 24 hrs by MTT assay; assay type: functional, cell-based; method in brief: as §1
[4] = Cytotoxicity against HEK293FT cells expressing GLUT1 assessed as reduction in cell viability up to 20 uM; assay type: cell-based; conditions: human
[5] = target: T3, Solute carrier organic anion transporter family member 2B1 (Homo sapiens, UniProt O94956); test: Inhibition of human OATP2B1 expressed in HEK293 cells assessed as DBF uptake after 5 mins by fluorescence assay; assay type: cell-based; conditions: for inhibition (INH): human, hek293, 5 min; method in brief: as §2
T3 sequence (O94956 whole entry): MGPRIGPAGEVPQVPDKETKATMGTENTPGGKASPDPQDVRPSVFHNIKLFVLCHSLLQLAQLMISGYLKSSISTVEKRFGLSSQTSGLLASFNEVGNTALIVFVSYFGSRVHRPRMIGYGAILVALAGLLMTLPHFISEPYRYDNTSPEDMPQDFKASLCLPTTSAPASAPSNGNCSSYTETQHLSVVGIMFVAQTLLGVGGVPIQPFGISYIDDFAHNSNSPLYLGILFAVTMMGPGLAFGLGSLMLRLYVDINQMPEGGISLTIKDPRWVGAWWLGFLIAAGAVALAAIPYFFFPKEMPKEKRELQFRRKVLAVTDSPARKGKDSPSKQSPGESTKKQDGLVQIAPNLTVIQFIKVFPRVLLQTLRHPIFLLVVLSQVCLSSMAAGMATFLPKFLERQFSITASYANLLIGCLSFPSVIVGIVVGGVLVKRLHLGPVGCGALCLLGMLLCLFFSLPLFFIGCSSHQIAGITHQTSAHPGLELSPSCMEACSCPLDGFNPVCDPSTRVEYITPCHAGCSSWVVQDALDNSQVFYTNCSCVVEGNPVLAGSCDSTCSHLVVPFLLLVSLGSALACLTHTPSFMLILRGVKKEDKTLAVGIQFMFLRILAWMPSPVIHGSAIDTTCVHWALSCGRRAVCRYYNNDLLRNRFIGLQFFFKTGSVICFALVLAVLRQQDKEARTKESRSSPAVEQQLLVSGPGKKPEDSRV

[6] = Toxicity in ip dosed DBA/2 mouse assessed as reduction in 15% body weight administered as daily dose for 3 days; assay type: organism-based; conditions: in vivo
Method in brief: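 Adult male DBA/2 mice were dosed i.p. at 10 mL kg−1, with 5 per group. Controls (n = 8) received saline. MTD was the dose allowing 15% median body-weight loss with no toxic deaths or marked change in general signs within 3 days.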

[7] = target: T1, Solute carrier family 22 member 1; test: Inhibition of human OCT1 expressed in HEK293 cells assessed as Asp+ uptake after 10 mins by fluorescence assay; assay type: cell-based; conditions: for inhibition (INH): human, hek293, 10 min; method in brief: as §2

Row | SMILES | Activity (HEK293) | Activity [1] | Drug uptake [2] | Activity (SK-OV-3) | IC50 [3] [µM] | inhibition (INH) [3] | Activity (MDA-MB-231) | Activity [4] | IC50 [5] [µM] | inhibition (INH) [5] | MTD at 72 h [6] [mg/kg] | IC50 [7] [µM] | inhibition (INH) [7]
1 | COc1ccc(/C=C\c2cc(OC)c(OC)c(OC)c2)cc1O [COMBRETASTATIN A4] | Non-Toxic | Toxic | Active | Active | 16.4 | Dose-dependent effect | Active | Toxic | 12.3 | Dose-dependent effect | 25 | > 200 | Dose-dependent effect
2 | COc1ccc(/C=C\c2cc(OC)c(OC)c(OC)c2)cc1O[C@@H]1O[C@H](CO)[C@@H](O)[C@H](O)[C@H]1O | Non-Toxic | Toxic | Not Active | Active | > 200 | Dose-dependent effect | Active | Toxic | > 200 | Dose-dependent effect | 400 | > 200 | Dose-dependent effect

From ChEMBL document CHEMBL4257448, “Deciphering the origins of molecular toxicity of combretastatin A4 and its glycoconjugates: interactions with major drug transporters and their safety profiles in vitro and in vivo” (Medchemcomm, 2017)
